From ChEMBL document CHEMBL1817572, “New, potent, selective, and short-acting peptidic V1a receptor agonists” (J Med Chem, 2011)
Bridge positions count the residues as written; N and C are the ends. Square brackets hold non-standard residues; d marks the D form. Peptide text beside a SMILES is read from it. Orn(iPr) = CC(C)NCCC[C@H](N)C(=O)O; Cha = N[C@@H](CC1CCCCC1)C(=O)O

Tests used:
[1] = target: Vasopressin V1a/V2 (Homo sapiens) (UniProt P30518+P37288); experiment: Selectivity ratio of EC50 for human vasopressin V2 receptor to EC50 for human vasopressin V1a receptor
Vasopressin V1a receptor [2] = target: Vasopressin V1a receptor (Homo sapiens, UniProt P37288); experiment: Agonist activity at recombinant human vasopressin V1a receptor expressed in HEK293 cells by luciferase reporter gene assay; format: functional, cell-based; conditions: read-out: EC50
Vasopressin V1b receptor = target: T1, Vasopressin V1b receptor (Homo sapiens, UniProt P47901); experiment: Agonist activity at recombinant human vasopressin V1b receptor expressed in Flp-In-293 cells by luciferase reporter gene assay; format: functional, cell-based; conditions: read-out: EC50
T1 sequence (P47901 whole entry): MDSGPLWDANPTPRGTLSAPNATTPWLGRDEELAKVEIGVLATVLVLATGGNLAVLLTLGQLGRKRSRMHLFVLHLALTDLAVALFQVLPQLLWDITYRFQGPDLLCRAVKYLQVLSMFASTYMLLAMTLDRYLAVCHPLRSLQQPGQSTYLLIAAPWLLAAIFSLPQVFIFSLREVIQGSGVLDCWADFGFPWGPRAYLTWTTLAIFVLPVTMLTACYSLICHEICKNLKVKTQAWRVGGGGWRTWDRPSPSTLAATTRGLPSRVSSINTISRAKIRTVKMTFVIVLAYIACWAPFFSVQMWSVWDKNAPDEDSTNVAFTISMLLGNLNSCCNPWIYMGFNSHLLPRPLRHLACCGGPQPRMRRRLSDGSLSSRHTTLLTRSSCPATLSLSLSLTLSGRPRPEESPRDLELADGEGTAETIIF
Summary of the method: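 Reporter gene assays in HEK293 cells transiently cotransfected with V1a (human or rat) or human V2 receptor vector plus NFAT-luciferase (V1a) or CRE-luciferase (V2) reporter; V1b in Flp-In-293 stably expressing receptor, OT in CHO-K1 stably expressing receptor, both transiently transfected with NFAT-luciferase. Two days post-transfection, peptides added for 5 h at 37 °C, lysis with luciferin, luminescence read.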

Vasopressin V2 receptor = Vasopressin V2 receptor (Homo sapiens, UniProt P30518); experiment: Agonist activity at recombinant human vasopressin V2 receptor expressed in HEK293 cells by luciferase reporter gene assay; format: functional, cell-based; conditions: read-out: EC50
Oxytocin receptor = target: T2, Oxytocin receptor (Homo sapiens, UniProt P30559); experiment: Agonist activity at human OT receptor expressed in CHO-K1 cells by luciferase reporter gene assay; format: functional, cell-based
T2 sequence (P30559 whole entry): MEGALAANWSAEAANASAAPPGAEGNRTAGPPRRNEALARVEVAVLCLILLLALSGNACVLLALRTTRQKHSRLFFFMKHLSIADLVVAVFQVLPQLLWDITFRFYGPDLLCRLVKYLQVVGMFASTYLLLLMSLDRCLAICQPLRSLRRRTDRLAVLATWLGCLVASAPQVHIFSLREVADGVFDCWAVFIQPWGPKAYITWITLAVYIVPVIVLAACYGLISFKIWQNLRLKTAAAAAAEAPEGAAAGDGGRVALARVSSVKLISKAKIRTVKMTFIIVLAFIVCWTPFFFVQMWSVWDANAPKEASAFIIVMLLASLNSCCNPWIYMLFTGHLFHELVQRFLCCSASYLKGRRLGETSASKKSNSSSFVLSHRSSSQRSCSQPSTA

Homo sapiens [3] = species on record: Homo sapiens; experiment: Selectivity ratio of EC50 for human vasopressin V1b receptor to EC50 for human vasopressin V1a receptor
Homo sapiens [4] = species on record: Homo sapiens; experiment: Selectivity ratio of EC50 for human oxytocin receptor to EC50 for human vasopressin V1a receptor
Vasopressin V1a receptor [5] = target: Vasopressin V1a receptor (Rattus norvegicus, UniProt P30560); experiment: Agonist activity at recombinant rat vasopressin V1a receptor expressed in HEK293 cells by luciferase reporter gene assay; format: functional, cell-based; conditions: read-out: EC50
Rattus norvegicus = experiment: Vasoconstriction in Wistar rat assessed as assessed as decay in vasopressive duration of action at 60 nmol/kg, iv bolus measured over 10 sec interval; format: functional
Summary of the method: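 Fasted male Wistar rats (206–340 g) under isoflurane, then thiobutabarbital 150 mg/kg ip, ventilated, 37–38 °C, with carotid pressure and jugular dosing. Dibenamine 1.8 mg/rat iv pretreatment. Sequence: iv boluses (0.5 mL/kg) of heparinized vehicle, then two reference doses of 0.1 nmol/kg, then two test doses; one matches the reference diastolic pressure rise. Relative duration = reference decay rate / test decay rate; mean ± SEM.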

Sequence of Vasopressin V1a receptor (Rattus norvegicus, UniProt P30560) (P30560 whole entry): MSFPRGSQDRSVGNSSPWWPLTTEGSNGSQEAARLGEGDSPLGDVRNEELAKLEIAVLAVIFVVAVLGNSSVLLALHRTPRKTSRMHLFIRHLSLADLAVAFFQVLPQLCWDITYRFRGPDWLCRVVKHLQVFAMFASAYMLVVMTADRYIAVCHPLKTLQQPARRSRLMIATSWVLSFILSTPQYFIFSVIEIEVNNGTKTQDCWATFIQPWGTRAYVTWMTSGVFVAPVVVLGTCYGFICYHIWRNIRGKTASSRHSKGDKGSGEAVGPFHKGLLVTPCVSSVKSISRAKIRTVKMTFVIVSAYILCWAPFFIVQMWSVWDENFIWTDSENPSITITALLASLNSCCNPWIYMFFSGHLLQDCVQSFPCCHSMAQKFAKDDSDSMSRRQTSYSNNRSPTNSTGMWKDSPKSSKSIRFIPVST
Sequence of Vasopressin V1a/V2 (Homo sapiens) (P30518 whole entry, looked up): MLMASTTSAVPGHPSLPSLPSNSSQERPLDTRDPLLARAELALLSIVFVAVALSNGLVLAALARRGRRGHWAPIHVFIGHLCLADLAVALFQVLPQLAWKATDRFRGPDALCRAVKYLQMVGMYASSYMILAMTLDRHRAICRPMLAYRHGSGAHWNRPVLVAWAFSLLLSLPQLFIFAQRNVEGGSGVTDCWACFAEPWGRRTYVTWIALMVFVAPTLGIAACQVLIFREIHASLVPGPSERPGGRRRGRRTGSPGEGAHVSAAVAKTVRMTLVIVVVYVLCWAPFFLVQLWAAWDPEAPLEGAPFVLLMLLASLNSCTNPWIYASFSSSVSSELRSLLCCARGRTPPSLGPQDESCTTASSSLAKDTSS
Sequence of Vasopressin V1a/V2 (Homo sapiens) (P37288 whole entry, looked up): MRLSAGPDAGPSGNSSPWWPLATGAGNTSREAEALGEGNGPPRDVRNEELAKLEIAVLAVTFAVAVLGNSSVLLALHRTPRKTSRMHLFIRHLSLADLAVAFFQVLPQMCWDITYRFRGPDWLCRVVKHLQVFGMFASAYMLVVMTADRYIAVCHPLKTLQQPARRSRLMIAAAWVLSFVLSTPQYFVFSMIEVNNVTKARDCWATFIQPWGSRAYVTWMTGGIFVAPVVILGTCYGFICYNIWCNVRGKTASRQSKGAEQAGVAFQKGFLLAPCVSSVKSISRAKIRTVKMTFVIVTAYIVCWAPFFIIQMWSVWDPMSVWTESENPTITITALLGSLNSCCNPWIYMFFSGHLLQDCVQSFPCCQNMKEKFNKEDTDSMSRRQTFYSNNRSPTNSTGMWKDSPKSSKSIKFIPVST
Sequence of Vasopressin V2 receptor (P30518 whole entry): as the sequence (P30518 whole entry, looked up) above
Sequence of Vasopressin V1a receptor (Homo sapiens, UniProt P37288) (P37288 whole entry): as the sequence (P37288 whole entry, looked up) above

CC[C@H](C)[C@@H]1NC(=O)[C@H](CC2CCCCC2)NC(=O)[C@@H](N)CSSC[C@@H](C(=O)N2CCC[C@H]2C(=O)N[C@@H](CCCNC(C)C)C(=O)NCC(N)=O)NC(=O)[C@H](CC(N)=O)NC(=O)[C@H](CC(N)=O)NC1=O (H-C[Cha]INNCP[Orn(iPr)]G-NH2; disulfide 1-6)
Ratio EC50 [1]: 690 | EC50 (Vasopressin V1a receptor [2]): 1.4 nM | EC50 (Vasopressin V1b receptor): 110 nM | EC50 (Vasopressin V2 receptor): 970 nM | EC50 (Oxytocin receptor; cho-k1, read-out: EC50): > 10000 nM | EC50 (Oxytocin receptor; read-out: pEC50 (converted)): > 10000 nM | Ratio EC50 (Homo sapiens [3]): 78 | Ratio EC50 (Homo sapiens [4]): > 7100 | EC50 (Vasopressin V1a receptor [5]): 57 nM | Time (Rattus norvegicus): 4.1 unitless ratio
